{"source": "paper PMC4324418", "about": "(ACS Chemical Neuroscience, 2014)", "key": {"[1]": {"test_system": "wild-type mice", "assay": "Contextual fear conditioning, four-shock, MK-801-induced deficit", "assay_type": "in vivo, mouse", "conditions": "MK-801 0.1–0.3 mg/kg prior to the four-shock conditioning trial", "procedure,_shortened": "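Subjects were wild-type and M4 KO mice, 8–11 weeks old, handled for 3 days and saline-injected 1 day before conditioning. Vehicle (10% Tween 80 in water, IP) or test compound (3–10 mg/kg IP) was given 30 min before saline or MK-801 (0.1–0.3 mg/kg IP). Mice entered the chamber 30 min later for a four-shock conditioning trial. Percent freezing was scored 24 h later, drug-free.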"}, "[2]": {"test_system": "wild-type mice", "assay": "Touchscreen pairwise visual discrimination task, wild-type mice", "assay_type": "in vivo, mouse", "procedure,_shortened": "(§1)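 Mice aged 8–11 weeks were held at ~85% free-feeding weight, with water freely available. They were trained on touchscreen nosepoke discrimination (60 trials or 60 min) to ≥85% accuracy on 3 consecutive days. Next day: vehicle (10% Tween 80 IP) or test compound (3–30 mg/kg IP) 60 min pre-test, then saline or MK-801 (0.1–0.3 mg/kg IP) 30 min later. Mice were retested drug-free 24 h later. Analysis: ANOVA with Bonferroni tests.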"}, "[3]": {"test_system": "wild-type mice", "assay": "MK-801-induced hyperlocomotion in wild-type mice", "assay_type": "in vivo, mouse", "conditions": "IP", "procedure,_shortened": "(§2)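 Wild-type and M4 KO mice were habituated 90 min in a photobeam open field. They then received vehicle (10% Tween 80 IP), followed 30 min later by saline or MK-801 IP, and activity was recorded for 120 min. Distance traveled was binned per 5 min. Totals covered t = 120 to 240 min and were analyzed by ANOVA with Bonferroni post hoc tests.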"}, "[4]": {"test_system": "M4 KO mice", "assay": "MK-801-induced hyperlocomotion in M4 KO mice", "assay_type": "in vivo, mouse", "conditions": "IP, lowest significant dose", "procedure,_shortened": "as §2"}, "[5]": {"test_system": "M4 KO mice", "assay": "Touchscreen pairwise visual discrimination task, M4 KO mice", "assay_type": "in vivo, mouse", "conditions": "M4 KO", "procedure,_shortened": "as §1"}, "[6]": {"test_system": "wild-type mice", "assay": "Modified Irwin neurological test battery", "assay_type": "in vivo, mouse", "conditions": "1 mg/kg"}, "[7]": {"target": "T1, rat M4 receptor (Rattus norvegicus, UniProt P08485)", "T1 sequence (P08485 1-478)": "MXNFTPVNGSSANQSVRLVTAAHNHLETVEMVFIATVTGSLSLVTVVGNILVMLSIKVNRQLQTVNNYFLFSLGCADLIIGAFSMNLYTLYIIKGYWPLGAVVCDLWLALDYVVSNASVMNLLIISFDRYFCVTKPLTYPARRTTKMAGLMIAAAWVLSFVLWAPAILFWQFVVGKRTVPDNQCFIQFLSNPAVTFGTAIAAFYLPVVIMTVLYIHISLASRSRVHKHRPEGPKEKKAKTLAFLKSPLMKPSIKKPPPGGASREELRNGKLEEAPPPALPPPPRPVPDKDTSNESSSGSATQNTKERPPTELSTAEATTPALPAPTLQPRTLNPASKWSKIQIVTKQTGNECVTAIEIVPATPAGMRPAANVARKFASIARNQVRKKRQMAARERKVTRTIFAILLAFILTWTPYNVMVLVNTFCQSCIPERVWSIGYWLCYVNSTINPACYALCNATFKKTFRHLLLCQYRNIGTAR", "assay_type": "cell-based"}, "[8]": {"conditions": "potentiation of an EC20 concentration of ACh, CHO cells"}}, "note": "Counter-ions that a name gives are not always drawn. Marks after values point to notes of the source that are not given here."}
{"smiles": "C[C@]12N[C@H](Cc3ccccc31)c1ccccc12", "note": "[MK-801, (5S,10R)-(+)-5-methyl-10,11-dihydro-5H-dibenzo[a,d]cyclohepten-5,10-imine maleate, reference compound]", "values": [{"measurement": "acquisition of contextual fear conditioning (percent freezing)", "setting": "[1]", "value": "dose-dependently impaired"}, {"measurement": "response accuracy on the test day", "setting": "[2]; 0.3 mg/kg MK-801 (vehicle group 92%)", "value": 63, "unit": "%"}, {"measurement": "correct reward collection latency", "setting": "[2]; vehicle + MK-801 0.10 mg/kg IP", "value": "1.32 ± 0.15", "unit": "s"}, {"measurement": "correct touch latency", "setting": "[2]; vehicle + MK-801 0.10 mg/kg IP", "value": "2.95 ± 0.57", "unit": "s"}, {"measurement": "time to complete 60 trials", "setting": "[2]; vehicle + MK-801 0.10 mg/kg IP", "value": "1004 ± 124.3", "unit": "s"}, {"measurement": "correct reward collection latency", "setting": "[2]; vehicle + MK-801 0.30 mg/kg IP", "value": "5.58 ± 2.58", "unit": "s"}, {"measurement": "correct touch latency", "setting": "[2]; vehicle + MK-801 0.30 mg/kg IP", "value": "8.65 ± 1.99", "unit": "s"}, {"measurement": "time to complete 60 trials", "setting": "[2]; vehicle + MK-801 0.30 mg/kg IP", "value": "1118 ± 139.2", "unit": "s"}, {"measurement": "dose with significant effect on locomotor activity", "setting": "[3]", "value": 3, "unit": "mg/kg"}, {"measurement": "dose with significant effect on locomotor activity", "setting": "[4]", "value": 0.18, "unit": "mg/kg"}, {"measurement": "response accuracy on the test day", "setting": "[5]; MK-801 alone (vehicle 91%)", "value": 73, "unit": "%"}, {"measurement": "correct reward collection latency", "setting": "[5]; vehicle + MK-801 0.30 mg/kg IP", "value": "1.54 ± 0.15", "unit": "s"}, {"measurement": "correct touch latency", "setting": "[5]; vehicle + MK-801 0.30 mg/kg IP", "value": "8.76 ± 2.19", "unit": "s"}, {"measurement": "time to complete 60 trials", "setting": "[5]; vehicle + MK-801 0.30 mg/kg IP", "value": "1264 ± 280.5 ^f s"}]}
{"smiles": "O=C1CCCN1CC#CCN1CCCC1", "note": "[oxotremorine, oxotremorine sesquifumarate, reference compound]", "values": [{"measurement": "autonomic function and somatomotor deficits", "setting": "[6]", "value": "induced time-dependent changes in autonomic function"}]}
{"smiles": "COc1nc2sc(C(=O)NC3CC3)c(N)c2c(C)c1Cl", "note": "[LY2033298]", "values": [{"measurement": "%AChmax", "setting": "[7]; maximum response as % of the Emax of ACh", "value": 67, "unit": "%"}, {"measurement": "EC50", "setting": "[7]; [8]", "value": 646, "unit": "nM"}, {"measurement": "pEC50", "setting": "[7]; [8]", "value": "6.19 ± 0.03"}]}
